High-throughput results as filed in PubChem.
CHRM4 PAM = human M4 muscarinic receptor positive allosteric modulators, primary screen, CHO-K1 cells, Fluo-8 calcium fluorescence; 360,000 compounds, 0.4% hits; activation, % at 3 µM; CHO-K1 hM4/Gqi5, ACh EC20; 0% = ACh EC20, 100% = maximal ACh; Muscarinic acetylcholine receptor M4 (Homo sapiens), P08173; AID 624126, 2012;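 active = activation above its plate's cutoff, the mean activation of sample wells plus 3 SD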
Target sequence (P08173 whole entry, looked up): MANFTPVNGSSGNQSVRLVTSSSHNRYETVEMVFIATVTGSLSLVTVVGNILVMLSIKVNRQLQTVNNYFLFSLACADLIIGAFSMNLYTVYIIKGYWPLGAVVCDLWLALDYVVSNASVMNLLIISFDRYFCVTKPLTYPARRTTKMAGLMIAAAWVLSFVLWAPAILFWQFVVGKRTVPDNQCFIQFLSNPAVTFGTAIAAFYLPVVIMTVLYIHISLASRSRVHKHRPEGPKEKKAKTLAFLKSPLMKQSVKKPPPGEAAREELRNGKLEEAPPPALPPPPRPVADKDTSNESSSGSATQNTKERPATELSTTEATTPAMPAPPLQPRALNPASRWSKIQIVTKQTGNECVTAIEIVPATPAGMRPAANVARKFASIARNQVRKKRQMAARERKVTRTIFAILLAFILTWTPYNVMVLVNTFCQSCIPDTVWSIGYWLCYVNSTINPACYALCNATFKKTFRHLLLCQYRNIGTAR
CHRM5 PAM = human M5 muscarinic receptor positive allosteric modulators, primary screen, CHO-K1 cells, Fluo-8 calcium fluorescence | activation, % at 3 µM | AID 624038, 2012 | 360,000 compounds, 0.3% hits | CHO-K1 hM5, ACh EC20 PAM; 0% = ACh EC20, 100% = ACh EC100;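 active = activation above the run cutoff, the mean activation of all test compounds plus 3 SD, cut at about 18% in these data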
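system = human M5 receptor in CHO-K1 cells | reagent = EC20 acetylcholine as agonist stimulus | compound dosing = single-point, 3 µM nominal | incubation = Fluo-8 loading 80 min at 37 °C plus 30 min room temperature | detection = Fluo-8 calcium dye fluorescence, kinetic read | benchmarks = low control EC20 acetylcholine (0%), high control EC100 acetylcholine (100%)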
CHRM5 antagonist = human M5 muscarinic receptor antagonists, primary screen, CHO cells, Fluo-8 calcium fluorescence; Muscarinic acetylcholine receptor M5 (Homo sapiens), P08912; CHO-hM5 cells, ACh EC80; inhibition, % at 3 µM; 360,000 compounds, 0.59% hits; AID 624040, 2012;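 active = inhibition above a per-plate cutoff, the mean of that plate's test compounds plus 3 SD, cut at about 27% in these data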;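 also: 0% = acetylcholine EC80 with DMSO and 100% = DMSO without agonist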
CHRM4 antagonist = human M4 muscarinic receptor antagonists, primary screen, CHO cells, Fluo-8 calcium fluorescence; CHO-hM4 cells, ACh EC80; inhibition, % at 3 µM; 360,000 compounds, 0.73% hits; AID 624125, 2012;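 active = inhibition above its plate's cutoff, the mean inhibition of sample wells plus 3 SD, cut at about 27% in these data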;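 also: 0% = acetylcholine EC80 with DMSO and 100% = DMSO without agonist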
CHRM5 agonist = human M5 muscarinic receptor agonists, primary screen, CHO-K1 cells, Fluo-8 calcium fluorescence. Muscarinic acetylcholine receptor M5 (Homo sapiens), P08912. CHO-K1 hM5 cells; 0% DMSO wells, 100% maximal acetylcholine response. activation, % at 3 µM. 360,000 compounds, 0.19% hits;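 active = activation above the run's mean over test compounds plus 3 SD, cut at about 23% in these data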;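 also: signal is peak over basal fluorescence ratio across the kinetic read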
M4 ag = human M4 muscarinic receptor agonists, primary screen, CHO-K1 cells, Fluo-8 calcium fluorescence | Muscarinic acetylcholine receptor M4 (Homo sapiens), P08173 | 360,000 compounds, 0.14% hits | AID 624127, 2012 | activation, % at 3 µM | CHO-K1 hM4/Gqi5; vehicle 0%, full acetylcholine response 100%;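 active = activation above the run mean over all test wells plus 3 SD, cut at about 32% in these data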;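 also: peak over basal fluorescence ratio per well then scaled between controls; 0% = DMSO wells and 100% = acetylcholine at EC100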
Numbers without * were called inactive; ! = not active in a repeat. Sampled rows, rich in hits. Any-hit rate of the full collection: about 1.8%.

For CC(=O)c1c(C)nc2ccc([N+](=O)[O-])cc2c1-c1ccccc1 the results were CHRM4 PAM 14*, CHRM5 PAM 6, CHRM5 antagonist -2, CHRM4 antagonist -27, CHRM5 agonist -8 and M4 ag 2.
Screening COCCCNC(=O)/C=C/[C@H]1O[C@@H](n2cnc3c(NC(=O)c4ccccc4)ncnc32)[C@H](O)[C@@H]1O returned CHRM4 PAM 23*, CHRM5 PAM 0, CHRM5 antagonist -3, CHRM4 antagonist -9, CHRM5 agonist 1 and M4 ag 1.
For Cc1ccc(C(O)c2ncc(-c3ccc(F)cc3)[nH]2)c(C)c1 (stereo not drawn) the results were CHRM4 PAM -1, CHRM5 PAM -3, CHRM5 antagonist 4, CHRM4 antagonist -3, CHRM5 agonist 1 and M4 ag 2.
COc1ccccc1C(=O)CSc1ccccn1 was read as CHRM4 PAM -11, CHRM5 PAM -16, CHRM5 antagonist 27*, CHRM4 antagonist 12, CHRM5 agonist 0 and M4 ag 10.
`CN(C)c1ccc(/C=C/c2cccc[n+]2[O-])cc1` gave CHRM4 PAM -2, CHRM5 PAM 1, CHRM5 antagonist 7, CHRM4 antagonist 3, CHRM5 agonist 6 and M4 ag 1.
`COc1cccc(S(=O)(=O)Nc2ccc3c(c2)C(=O)N(C)C[C@H](OC)[C@H](C)CN(Cc2ccccc2F)[C@@H](C)CO3)c1` gave CHRM4 PAM 7, CHRM5 PAM -2, CHRM5 antagonist 0, CHRM4 antagonist 9, CHRM5 agonist -1 and M4 ag 0.
Cc1cc(SCC(=O)N(C)CC(=O)Nc2ccc(F)cc2)nc2ccccc12 was read as CHRM4 PAM 21*, CHRM5 PAM 10, CHRM5 antagonist -4, CHRM4 antagonist -5, CHRM5 agonist 2 and M4 ag 4.
Screening NS(=O)(=O)c1ccc(CCNC(=O)c2cc(-c3cccs3)nc3ccccc23)cc1 returned CHRM4 PAM -15, CHRM5 PAM -13, CHRM5 antagonist 9, CHRM4 antagonist 16, CHRM5 agonist 0 and M4 ag 17.
`CC(=O)Nc1c(I)c(NC(C)=O)c(I)c(C(=O)O)c1I` gave CHRM4 PAM -5, CHRM5 PAM 3, CHRM5 antagonist -8, CHRM4 antagonist -2, CHRM5 agonist 63*! and M4 ag 0.
c1ccc2oc(SCc3cn4ccsc4n3)nc2c1 was read as CHRM4 PAM -17, CHRM5 PAM -6, CHRM5 antagonist 7, CHRM4 antagonist 38*, CHRM5 agonist -13 and M4 ag 0.
Screening Fc1ccc(-[n+]2nc(Nc3ccccc3)sc2-c2c3ccccc3cc3ccccc23)cc1 returned CHRM4 PAM -3, CHRM5 PAM -20, CHRM5 antagonist 39*, CHRM4 antagonist 9, CHRM5 agonist 36* and M4 ag 16.
For CC(=O)N1CCN(C(=O)CCc2nc3ccccc3c(=O)[nH]2)CC1 the results were CHRM4 PAM 11, CHRM5 PAM 6, CHRM5 antagonist -18, CHRM4 antagonist -8, CHRM5 agonist -4 and M4 ag 0.
C[C@@]12C(=O)Nc3ccc(Cl)cc3C(=O)N1[C@H]1c3ccccc3OC[C@@H]1[C@@H]2c1ccccc1 was read as CHRM4 PAM -7, CHRM5 PAM -28, CHRM5 antagonist 20, CHRM4 antagonist 41*, CHRM5 agonist -3 and M4 ag 0.
Screening Cc1ccc(C(=O)N/C(=C/c2ccccc2)C(=O)NCC2CCCO2)cc1 (stereo not drawn) returned CHRM4 PAM 15, CHRM5 PAM 21*, CHRM5 antagonist -10, CHRM4 antagonist -22, CHRM5 agonist -3 and M4 ag -1.
